Experimental data reported in ChEMBL document CHEMBL3804828, “2,4,6-Triaminopyrimidine as a Novel Hinge Binder in a Series of PI3Kδ Selective Inhibitors” (J Med Chem, 2016).

Columns and labels:
[1] = target: PI3-kinase p110-delta/p85-alpha (Homo sapiens, UniProt O00329); assay: Inhibition human full length PI3Kdelta catalytic subunit/p85alpha assessed as formation of PIP3 after 30 mins by europium labeled GRP-based TR-FRET assay; assay type: protein-complex assay
[2] = species: Homo sapiens; assay: Selectivity ratio of IC50 for human full length PI3Kalpha catalytic subunit/p85alpha to IC50 for human full length PI3Kdelta catalytic subunit/p85alpha
Summary of the method: (§1)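 Ratio calculated from the isoform-specific PI3K IC50 values, with enzyme assays run in quadruplicate.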

[3] = species: Homo sapiens; assay: Selectivity ratio of IC50 for human recombinant PI3Kbeta to IC50 for human full length PI3Kdelta catalytic subunit/p85alpha; summary of the method: as §1
[4] = species: Homo sapiens; assay: Selectivity ratio of IC50 for human full length PI3Kgamma to IC50 for human full length PI3Kdelta catalytic subunit/p85alpha; summary of the method: as §1
[5] = Clearance in human hepatocytes at 1 uM by LC/MS/MS analysis; assay type: ADME, cell-based, Hepatocyte
Summary of the method: (§2)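 Human hepatocytes, incubated with and without the aldehyde oxidase inhibitor raloxifene; predicted clearance calculated from turnover.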

[6] = test system: Hepatocyte; assay: Clearance in human hepatocytes at 1 uM by LC/MS/MS in presence of aldehyde oxidase inhibitor raloxifene; assay type: ADME, cell-based; summary of the method: as §2

Sequence of PI3-kinase p110-delta/p85-alpha (P27986 whole entry): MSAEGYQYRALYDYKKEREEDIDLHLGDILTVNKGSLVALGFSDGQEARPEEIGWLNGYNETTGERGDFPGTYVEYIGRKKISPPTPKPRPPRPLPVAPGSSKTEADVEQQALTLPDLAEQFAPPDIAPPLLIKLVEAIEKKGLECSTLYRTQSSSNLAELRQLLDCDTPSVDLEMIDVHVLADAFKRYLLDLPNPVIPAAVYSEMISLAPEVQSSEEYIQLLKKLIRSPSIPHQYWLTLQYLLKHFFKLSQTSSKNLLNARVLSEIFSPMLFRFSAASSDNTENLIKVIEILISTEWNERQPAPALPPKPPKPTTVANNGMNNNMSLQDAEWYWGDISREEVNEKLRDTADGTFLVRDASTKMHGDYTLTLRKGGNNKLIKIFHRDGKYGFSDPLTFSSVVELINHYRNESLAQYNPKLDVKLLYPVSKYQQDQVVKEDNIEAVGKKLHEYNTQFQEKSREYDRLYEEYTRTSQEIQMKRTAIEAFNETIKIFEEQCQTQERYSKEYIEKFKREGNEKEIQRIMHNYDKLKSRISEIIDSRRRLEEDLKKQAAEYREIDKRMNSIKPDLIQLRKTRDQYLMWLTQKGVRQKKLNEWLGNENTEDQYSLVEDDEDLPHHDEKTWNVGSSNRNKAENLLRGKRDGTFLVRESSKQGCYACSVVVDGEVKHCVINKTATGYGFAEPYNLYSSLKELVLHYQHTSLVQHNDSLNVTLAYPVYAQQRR
Sequence of PI3-kinase p110-delta/p85-alpha (O00329 whole entry): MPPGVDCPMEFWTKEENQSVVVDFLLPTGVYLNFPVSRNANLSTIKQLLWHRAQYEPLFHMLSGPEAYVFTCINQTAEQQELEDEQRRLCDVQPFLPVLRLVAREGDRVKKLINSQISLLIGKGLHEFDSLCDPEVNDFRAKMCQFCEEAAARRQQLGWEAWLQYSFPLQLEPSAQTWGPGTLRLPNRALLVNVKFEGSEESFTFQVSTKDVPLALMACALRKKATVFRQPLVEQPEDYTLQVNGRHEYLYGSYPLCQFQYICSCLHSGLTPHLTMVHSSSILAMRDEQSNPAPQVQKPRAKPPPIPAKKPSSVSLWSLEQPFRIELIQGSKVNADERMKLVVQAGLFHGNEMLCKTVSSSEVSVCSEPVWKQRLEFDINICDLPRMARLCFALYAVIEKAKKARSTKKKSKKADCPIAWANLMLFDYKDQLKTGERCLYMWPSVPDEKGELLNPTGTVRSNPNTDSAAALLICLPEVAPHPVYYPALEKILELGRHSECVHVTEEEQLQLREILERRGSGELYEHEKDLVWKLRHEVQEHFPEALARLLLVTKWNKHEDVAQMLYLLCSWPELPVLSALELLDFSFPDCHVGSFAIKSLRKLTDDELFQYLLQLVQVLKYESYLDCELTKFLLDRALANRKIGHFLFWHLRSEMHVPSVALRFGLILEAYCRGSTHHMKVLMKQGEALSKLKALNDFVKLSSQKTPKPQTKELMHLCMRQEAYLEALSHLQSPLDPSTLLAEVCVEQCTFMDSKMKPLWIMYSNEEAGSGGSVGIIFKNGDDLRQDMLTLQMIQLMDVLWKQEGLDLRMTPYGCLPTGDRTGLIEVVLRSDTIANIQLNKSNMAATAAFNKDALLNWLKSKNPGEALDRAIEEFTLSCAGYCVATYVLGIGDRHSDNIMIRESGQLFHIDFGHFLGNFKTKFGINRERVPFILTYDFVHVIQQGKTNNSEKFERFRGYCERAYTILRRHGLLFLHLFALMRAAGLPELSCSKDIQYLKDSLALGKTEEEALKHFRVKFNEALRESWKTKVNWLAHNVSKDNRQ

IC50 [1] [nM] | Ratio IC50 [2] | Ratio IC50 [3] | Ratio IC50 [4] | CLhep predicted at 1 µM [5] [mL/min/kg] | Compound | CLH [6] [mL/min/kg]
1.9 | 1700 | 340 | 90 |  | C[C@H](Nc1nc(N)nc(N)c1C#N)c1nc2cccc(Cl)c2c(=O)n1-c1cccc(C#N)c1 | 
0.54 | 1800 | 190 | 210 |  | C[C@H](Nc1nc(N)nc(N)c1C#N)c1nc2cccc(Cl)c2c(=O)n1-c1cccc(C(F)F)c1 | 
3.6 | 1100 | 230 | 57 |  | C[C@H](Nc1nc(N)nc(N)c1C#N)c1nc2cccc(Cl)c2c(=O)n1-c1cccc(C(F)(F)F)c1 | 
1.6 | 1400 | 230 | 120 |  | C[C@H](Nc1nc(N)nc(N)c1C#N)c1nc2cccc(Cl)c2c(=O)n1-c1cccc(CC(F)F)c1 | 
2 | 64 | 4 | 2 |  | C[C@H](Nc1nc(N)nc(N)c1C#N)c1nc2cccc(Cl)c2c(=O)n1-c1ccc(F)cc1 | 
0.45 | 530 | 140 | 70 |  | C[C@H](Nc1nc(N)nc(N)c1C#N)c1nc2cccc(Cl)c2c(=O)n1-c1cccc(Cl)c1 | 
1.5 | 850 | 220 | 220 |  | C[C@H](Nc1nc(N)nc(N)c1C#N)c1nc2cccc(Cl)c2c(=O)n1-c1cc(Cl)cc(C(F)F)c1 | 
0.47 | 2600 | 520 | 110 | 13.5 | C[C@H](Nc1nc(N)nc(N)c1C#N)c1nc2cccc(Cl)c2c(=O)n1-c1cc(F)cc(F)c1 | 
0.9 | 1100 | 330 | 70 |  | COc1cccc(-n2c([C@H](C)Nc3nc(N)nc(N)c3C#N)nc3cccc(Cl)c3c2=O)c1 | 
0.15 | 3100 | 550 | 90 |  | C[C@H](Nc1nc(N)nc(N)c1C#N)c1nc2cccc(Cl)c2c(=O)n1-c1cccc(F)c1 | 
150 | > 68 | > 68 | > 68 |  | C[C@H](Nc1nc(N)nc(N)c1C#N)c1nc2cccc(Cl)c2c(=O)n1-c1cc(C#N)cc(C#N)c1 | 

More lines, now with the values behind:

Compound | IC50 [1] [nM] | Ratio IC50 [2] | Ratio IC50 [3] | Ratio IC50 [4] | CLhep predicted at 1 µM [5] [mL/min/kg] | CLH [6] [mL/min/kg]
C[C@H](Nc1ncnc(N)c1C#Cc1cn[nH]c1)c1nc2cccc(Cl)c2c(=O)n1-c1ccccc1 | 0.3 | 1500 | 260 | 230 |  | 
C#Cc1c(N)ncnc1N[C@@H](C)c1nc2cccc(Cl)c2c(=O)n1-c1ccccc1 | 0.1 | 9700 | 490 | 1900 | 11 | 
C[C@H](Nc1nc(N)ncc1C#N)c1nc2cccc(Cl)c2c(=O)n1-c1ccccc1 | 2.5 | 530 | 170 | 15 |  | 
C[C@H](Nc1nc(N)nc(N)c1Cl)c1nc2cccc(Cl)c2c(=O)n1-c1ccccc1 | 0.9 | 2700 | 370 | 200 | 10.8 | 
C[C@H](Nc1ncnc(N)c1C(F)(F)F)c1nc2cccc(Cl)c2c(=O)n1-c1ccccc1 | 1.8 | 1200 | 340 | 560 | 9.83 | 2
C[C@H](Nc1nc(N)nc(Cl)c1C#N)c1nc2cccc(Cl)c2c(=O)n1-c1ccccc1 | 1 | 530 | 100 | 25 | 13.7 | 
C[C@H](Nc1ccncn1)c1nc2cccc(Cl)c2c(=O)n1-c1ccccc1 | 1700 | > 6 | > 6 | > 6 |  | 
C[C@H](Nc1ncnc(N)c1C#Cc1cccnc1)c1nc2cccc(Cl)c2c(=O)n1-c1ccccc1 | 0.5 | 620 | 240 | 100 |  | 
C[C@H](Nc1ncnc(N)c1C#Cc1cccnn1)c1nc2cccc(Cl)c2c(=O)n1-c1ccccc1 | 240 | > 42 | 30 | > 42 |  | 
C[C@H](Nc1nc(N)nc(N)c1C#N)c1nc2c(F)cccc2c(=O)n1-c1cc(F)cc(F)c1 | 3.5 | 810 | 920 | 130 | 8.83 | 
C[C@H](Nc1nc(N)nc(N)c1C#N)c1nc2ccc(F)c(Cl)c2c(=O)n1-c1cc(F)cc(F)c1 | 2.9 | 780 | 470 | 74 | 6.5 | 
COc1c(N)ncnc1N[C@@H](C)c1nc2cccc(Cl)c2c(=O)n1-c1ccccc1 | 39 | > 251 | > 251 | > 251 |  | 
C[C@H](Nc1nc(Cl)nc(N)c1C#N)c1nc2cccc(Cl)c2c(=O)n1-c1ccccc1 | 4.3 | 720 | 180 | 37 | 9.83 | 
C[C@H](Nc1cc(N)ncn1)c1nc2cccc(Cl)c2c(=O)n1-c1ccccc1 | 99 | > 100 | > 100 | > 100 |  | 
C[C@H](Nc1nc(N)nc(N)c1C#N)c1nc2ccccc2c(=O)n1-c1cc(F)cc(F)c1 | 15 | 530 | 290 | 75 | 2.83 | 
Cc1c(N)ncnc1N[C@@H](C)c1nc2cccc(Cl)c2c(=O)n1-c1ccccc1 | 14 | 700 | 380 | 700 | 12.2 | 4.17
C[C@H](Nc1ncnc(N)c1C#Cc1cnccn1)c1nc2cccc(Cl)c2c(=O)n1-c1ccccc1 | 0.4 | 3200 | 52 | 512 |  | 
C[C@H](Nc1nc(N)nc(N)c1C#N)c1nc2ccc(F)cc2c(=O)n1-c1cc(F)cc(F)c1 | 4.8 | 600 | 520 | 160 | 4.83 | 
C[C@H](Nc1ccnc(N)c1C#N)c1nc2cccc(Cl)c2c(=O)n1-c1ccccc1 | 30 | > 340 | > 340 | > 340 |  | 
Cc1nc(N)nc(N[C@@H](C)c2nc3cccc(Cl)c3c(=O)n2-c2ccccc2)c1C#N | 0.13 | 1900 | 100 | 40 | 17.5 | 
C[C@H](Nc1ncncc1C#N)c1nc2cccc(Cl)c2c(=O)n1-c1ccccc1 | 8 | 1200 | 460 | 370 |  | 
C[C@H](Nc1ncnc(N)c1C#Cc1ccccc1)c1nc2cccc(Cl)c2c(=O)n1-c1ccccc1 | 0.3 | 1600 | 120 | 320 |  | 
C[C@H](Nc1nc(N)nc(N)c1C#N)c1nc2c(C#N)cccc2c(=O)n1-c1cc(F)cc(F)c1 | 5.9 | 1700 | 1200 | 800 | 8.33 | 
[2H]c1nc(N)c(C#N)c(N[C@@H](C)c2nc3cccc(Cl)c3c(=O)n2-c2ccccc2)n1 | 1.2 |  |  |  | 8.33 | 1.7
